Results on two compounds are retold here after ChEMBL document CHEMBL5230175, “The war on hTG2: warhead optimization in small molecule human tissue transglutaminase inhibitors” (RSC Med Chem, 2023).

Structures are written as SMILES.

The target in data set [1] is T1, Protein-glutamine gamma-glutamyltransferase K (Homo sapiens) (UniProt P22735).
T1 sequence (whole entry): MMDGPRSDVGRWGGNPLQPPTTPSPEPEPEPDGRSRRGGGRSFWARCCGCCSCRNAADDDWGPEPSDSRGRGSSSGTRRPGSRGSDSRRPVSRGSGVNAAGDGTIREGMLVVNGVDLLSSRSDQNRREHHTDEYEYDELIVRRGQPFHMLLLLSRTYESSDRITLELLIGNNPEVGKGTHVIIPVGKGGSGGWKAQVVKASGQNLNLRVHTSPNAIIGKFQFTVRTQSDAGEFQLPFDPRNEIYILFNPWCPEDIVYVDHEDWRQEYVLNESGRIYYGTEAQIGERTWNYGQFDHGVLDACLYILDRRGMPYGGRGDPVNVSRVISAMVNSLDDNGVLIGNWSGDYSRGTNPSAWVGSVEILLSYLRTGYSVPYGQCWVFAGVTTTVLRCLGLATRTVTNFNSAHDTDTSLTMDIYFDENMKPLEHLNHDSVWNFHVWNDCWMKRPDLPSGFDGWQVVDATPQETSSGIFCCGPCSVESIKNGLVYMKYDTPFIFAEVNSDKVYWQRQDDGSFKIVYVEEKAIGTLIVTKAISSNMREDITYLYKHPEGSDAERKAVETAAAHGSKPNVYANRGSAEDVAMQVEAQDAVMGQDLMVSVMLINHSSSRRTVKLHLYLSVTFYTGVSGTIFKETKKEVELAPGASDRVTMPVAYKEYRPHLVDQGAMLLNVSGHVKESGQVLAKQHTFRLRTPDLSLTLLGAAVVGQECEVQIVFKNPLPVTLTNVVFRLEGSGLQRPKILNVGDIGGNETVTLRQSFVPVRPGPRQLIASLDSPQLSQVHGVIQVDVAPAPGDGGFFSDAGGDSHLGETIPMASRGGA
The data set can be described thus: Irreversible inhibition of human TG1 using Cbz-Glu-(gamma-p-nitrophenylester)Gly (AL5) as substrate assessed as substrate hydrolysis by measuring observed binding constant incubated for 100 mins by colorimetric assay.

Data set [2] has as its target T2, Protein-glutamine gamma-glutamyltransferase 6 (Homo sapiens) (UniProt O95932).
T2 sequence (whole entry): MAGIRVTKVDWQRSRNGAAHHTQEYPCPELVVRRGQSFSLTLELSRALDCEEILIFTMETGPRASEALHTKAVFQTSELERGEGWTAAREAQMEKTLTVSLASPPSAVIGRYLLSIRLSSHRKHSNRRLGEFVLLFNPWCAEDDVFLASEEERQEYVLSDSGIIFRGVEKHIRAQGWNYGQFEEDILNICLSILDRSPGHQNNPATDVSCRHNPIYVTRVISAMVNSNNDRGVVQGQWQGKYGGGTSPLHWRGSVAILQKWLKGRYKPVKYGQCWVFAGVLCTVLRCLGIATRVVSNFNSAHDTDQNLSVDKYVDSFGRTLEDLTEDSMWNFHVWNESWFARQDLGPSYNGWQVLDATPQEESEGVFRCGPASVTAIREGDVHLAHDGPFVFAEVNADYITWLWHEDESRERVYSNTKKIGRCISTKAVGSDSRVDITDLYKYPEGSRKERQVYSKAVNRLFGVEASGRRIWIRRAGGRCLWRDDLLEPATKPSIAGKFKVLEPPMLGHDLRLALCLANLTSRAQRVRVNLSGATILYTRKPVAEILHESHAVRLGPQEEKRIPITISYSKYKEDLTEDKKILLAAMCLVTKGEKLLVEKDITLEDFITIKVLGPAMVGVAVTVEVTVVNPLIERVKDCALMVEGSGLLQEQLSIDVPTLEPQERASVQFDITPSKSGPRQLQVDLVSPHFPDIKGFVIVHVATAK
The data set can be described thus: Irreversible inhibition of human TG6 using Cbz-Glu-(gamma-p-nitrophenylester)Gly (AL5) as substrate assessed as substrate hydrolysis by measuring observed binding constant incubated for 60 mins by colorimetric assay.

Data set [3] has as its target T3, Protein-glutamine gamma-glutamyltransferase (Homo sapiens) (UniProt P21980).
T3 sequence (whole entry): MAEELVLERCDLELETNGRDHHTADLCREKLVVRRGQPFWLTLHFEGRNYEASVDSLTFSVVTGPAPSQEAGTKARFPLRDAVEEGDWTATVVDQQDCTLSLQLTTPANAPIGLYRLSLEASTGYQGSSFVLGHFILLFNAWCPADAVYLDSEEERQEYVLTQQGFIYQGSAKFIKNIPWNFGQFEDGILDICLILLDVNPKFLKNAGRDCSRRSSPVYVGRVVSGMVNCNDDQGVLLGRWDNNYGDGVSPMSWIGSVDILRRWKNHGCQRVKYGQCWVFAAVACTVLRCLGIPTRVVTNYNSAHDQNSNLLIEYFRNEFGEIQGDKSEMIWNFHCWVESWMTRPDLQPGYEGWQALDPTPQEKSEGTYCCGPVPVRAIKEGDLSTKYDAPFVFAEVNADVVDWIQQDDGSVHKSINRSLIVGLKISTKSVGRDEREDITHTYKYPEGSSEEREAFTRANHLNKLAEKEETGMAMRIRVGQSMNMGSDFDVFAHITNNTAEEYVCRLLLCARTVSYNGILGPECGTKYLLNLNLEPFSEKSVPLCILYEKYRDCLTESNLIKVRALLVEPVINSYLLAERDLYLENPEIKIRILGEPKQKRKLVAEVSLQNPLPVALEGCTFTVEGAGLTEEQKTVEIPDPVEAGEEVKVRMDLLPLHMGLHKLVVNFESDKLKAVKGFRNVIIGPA
The data set can be described thus: Inhibition of human recombinant tissue transglutaminase expressed in Escherichia coli using Cbz-Glu-(gamma-p-nitrophenylester)Gly (AL5) as substrate assessed as substrate hydrolysis by measuring Kinact incubated for 20 mins by colorimetric analysis.

The nature of data set [4]: Ratio of Kinact/Ki for inhibition of human tissue transglutaminase assessed as substrate hydrolysis to corrected second order rate constant (K2 corrected) for GSH reactivity in aqueous buffer assessed as GSH adduct formation. Format: physicochemical.
In data set [5] the target is T4, Protein-glutamine gamma-glutamyltransferase (Homo sapiens, UniProt P21980).
T4 sequence (P21980 whole entry): T3 sequence (whole entry)
The data set can be described thus: Irreversible inhibition of human recombinant tissue transglutaminase expressed in Escherichia coli using Cbz-Glu-(gamma-p-nitrophenylester)Gly (AL5) as substrate assessed as substrate hydrolysis by measuring KI incubated for 20 mins by colorimetric analysis.

Data set [6] deals with T3, Protein-glutamine gamma-glutamyltransferase (Homo sapiens). Kind of data set: Irreversible inhibition of human recombinant tissue transglutaminase expressed in Escherichia coli using Cbz-Glu-(gamma-p-nitrophenylester)Gly (AL5) as substrate assessed as substrate hydrolysis by measuring Kinact/Ki ratio by linear regression analysis. In outline:
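For TG2/AL5 under Kitz–Wilson conditions (100 μM AL5, pH 6.9 MOPS, 25 °C, 405 nm), kinact/KI was taken from simple linear regression of kobs against corrected inhibitor concentration at the lowest inhibitor concentrations.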

For data set [7] the target is unchanged. Kind of data set: Irreversible inhibition of human recombinant tissue transglutaminase expressed in Escherichia coli using Cbz-Glu-(gamma-p-nitrophenylester)Gly (AL5) as substrate assessed as substrate hydrolysis by measuring Kinact/Ki ratio incubated for 20 mins by colorimetric analysis.

Regarding `C=CC(=O)NCC(=O)N1CCN(C(=O)C23CC4CC(CC(C4)C2)C3)CC1`, the K in data set [1] was 0.023 min⁻¹; in data set [2], 0.02 min⁻¹.
For the compound `O=C(CCl)NCC(=O)N1CCN(C(=O)C23CC4CC(CC(C4)C2)C3)CC1`, the Kinact in data set [3] stood at 1.23 min⁻¹. For the same compound, the Ratio is 5.437 in data set [4], 4540 10^3/M/min in data set [6] and 8050 10^3/M/min in data set [7]. In addition, in data set [5], the Ki is 150 nM. The K in data set [1] came out at 0.018 min⁻¹.
